ChEMBL document CHEMBL4043080 (J Med Chem, 2017)
Calls of active or inactive are those of the source. The rule behind the calls is not given here.

Assays:
Rhodopsin kinase GRK1 = Rhodopsin kinase GRK1 (Bos taurus, UniProt P28327); assay: Inhibition of bovine GRK1 (1 to 535 residues) after 5 mins after 5 mins in presence of ATP by phosphorimaging assay
[1] = molecular target: G protein-coupled receptor kinase 5 (Bos taurus, UniProt P43249); assay: Inhibition of bovine GRK5 after 5 mins after 5 mins in presence of ATP by phosphorimaging assay
[2] = Inhibition of mouse PKA using CREBtide as substrate after 30 mins in presence of ATP by ADP-Glo kinase assay
How it was run: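 Mouse PKA catalytic subunit activity by ADP-Glo luminescence per kit protocol; inhibition curves fitted to obtain values.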

Liver = assay: Half life in CD-1 mouse liver microsomes at 1 uM measured up to 60 mins in presence of NADPH by LC-MS/MS analysis; assay type: ADME, microsome; settings: 1 h
[3] = molecular target: T1, Beta-adrenergic receptor kinase 1 (Mus musculus) (UniProt Q99MK8); assay: Inhibition of GRK2 in isoproterenol-stimulated C57/BL6 mouse cardiomyocytes assessed as increase in contractility by measuring cell shortening at 1 uM pretreated for 10 mins followed by beta-AR agonist isoproterenol addition for 2 mins
T1 sequence (whole entry): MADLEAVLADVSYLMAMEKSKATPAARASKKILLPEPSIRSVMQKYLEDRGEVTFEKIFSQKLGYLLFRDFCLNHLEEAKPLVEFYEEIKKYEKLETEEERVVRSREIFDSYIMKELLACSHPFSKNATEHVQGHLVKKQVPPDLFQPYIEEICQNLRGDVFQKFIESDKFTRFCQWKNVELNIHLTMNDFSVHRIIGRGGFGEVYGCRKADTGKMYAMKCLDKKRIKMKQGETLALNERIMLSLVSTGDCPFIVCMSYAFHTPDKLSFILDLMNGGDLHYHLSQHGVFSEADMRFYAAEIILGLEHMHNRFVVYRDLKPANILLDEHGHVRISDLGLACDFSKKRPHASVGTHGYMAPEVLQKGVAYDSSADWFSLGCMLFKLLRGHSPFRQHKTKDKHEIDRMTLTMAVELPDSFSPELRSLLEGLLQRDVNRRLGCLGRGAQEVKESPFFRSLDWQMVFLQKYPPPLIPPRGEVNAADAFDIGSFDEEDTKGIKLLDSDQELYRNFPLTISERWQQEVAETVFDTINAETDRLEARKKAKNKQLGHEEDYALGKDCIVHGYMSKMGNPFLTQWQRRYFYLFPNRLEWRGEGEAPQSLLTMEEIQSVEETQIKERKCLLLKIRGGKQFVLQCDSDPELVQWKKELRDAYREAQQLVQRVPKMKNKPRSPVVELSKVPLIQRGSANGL

[4] = molecular target: T1, Beta-adrenergic receptor kinase 1 (Mus musculus); assay: Inhibition of GRK2 in isoproterenol-stimulated C57/BL6 mouse cardiomyocytes assessed as increase in contractility by measuring cell shortening at 0.5 uM pretreated for 10 mins followed by beta-AR agonist isoproterenol addition for 2 mins
[5] = molecular target: T1, Beta-adrenergic receptor kinase 1 (Mus musculus); assay: Inhibition of GRK2 in isoproterenol-stimulated C57/BL6 mouse cardiomyocytes assessed as increase in contractility by measuring cell shortening at 0.1 uM pretreated for 10 mins followed by beta-AR agonist isoproterenol addition for 2 mins
[6] = Plasma concentration in CD-1 mouse at 10 mg/kg, ip after 4 hrs administered as single dose by LC-MS/MS analysis; assay type: ADME, organism-based
How it was run: (§1)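 Female CD-1 mice given a single ip dose of 10 mg/kg in 15% DMSO/15% PEG-400/70% PBS (v/v); blood sampled at 0.5, 2, 4 and 7 h, centrifuged, plasma frozen at −80 °C; drug quantified by positive-ion MRM LC–MS/MS; parameters by noncompartmental analysis.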

[7] = Plasma concentration in CD-1 mouse at 10 mg/kg, ip after 7 hrs administered as single dose by LC-MS/MS analysis; assay type: ADME, organism-based; how it was run: as §1
[8] = molecular target: T1, Beta-adrenergic receptor kinase 1 (Mus musculus); settings: C57/BL6
Mus musculus = assay: AUC (0 to 7 hrs) in CD-1 mouse at 10 mg/kg, ip administered as single dose by LC-MS/MS analysis; assay type: ADME, organism-based; parameters: time < 7 hr, dose 10 mg/kg, route intraperitoneal; settings: in vivo; how it was run: as §1

Sequence of Rhodopsin kinase GRK1 (P28327 whole entry, the tested form may be a part): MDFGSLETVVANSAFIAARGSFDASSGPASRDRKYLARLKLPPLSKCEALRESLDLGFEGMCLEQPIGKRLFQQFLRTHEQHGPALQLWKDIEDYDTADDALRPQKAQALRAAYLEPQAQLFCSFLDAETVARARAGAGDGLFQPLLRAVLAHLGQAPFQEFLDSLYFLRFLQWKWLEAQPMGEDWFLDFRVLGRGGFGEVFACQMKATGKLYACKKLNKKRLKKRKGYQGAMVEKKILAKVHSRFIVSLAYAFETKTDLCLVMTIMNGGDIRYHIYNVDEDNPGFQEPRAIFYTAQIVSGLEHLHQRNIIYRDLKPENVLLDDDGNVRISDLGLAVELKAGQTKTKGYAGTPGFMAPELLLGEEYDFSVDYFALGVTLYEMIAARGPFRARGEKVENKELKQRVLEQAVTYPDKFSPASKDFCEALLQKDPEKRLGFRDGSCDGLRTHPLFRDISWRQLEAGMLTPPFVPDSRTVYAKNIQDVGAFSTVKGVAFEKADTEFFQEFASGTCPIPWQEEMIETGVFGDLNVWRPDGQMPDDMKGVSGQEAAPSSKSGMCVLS
Sequence of G protein-coupled receptor kinase 5 (P43249 whole entry): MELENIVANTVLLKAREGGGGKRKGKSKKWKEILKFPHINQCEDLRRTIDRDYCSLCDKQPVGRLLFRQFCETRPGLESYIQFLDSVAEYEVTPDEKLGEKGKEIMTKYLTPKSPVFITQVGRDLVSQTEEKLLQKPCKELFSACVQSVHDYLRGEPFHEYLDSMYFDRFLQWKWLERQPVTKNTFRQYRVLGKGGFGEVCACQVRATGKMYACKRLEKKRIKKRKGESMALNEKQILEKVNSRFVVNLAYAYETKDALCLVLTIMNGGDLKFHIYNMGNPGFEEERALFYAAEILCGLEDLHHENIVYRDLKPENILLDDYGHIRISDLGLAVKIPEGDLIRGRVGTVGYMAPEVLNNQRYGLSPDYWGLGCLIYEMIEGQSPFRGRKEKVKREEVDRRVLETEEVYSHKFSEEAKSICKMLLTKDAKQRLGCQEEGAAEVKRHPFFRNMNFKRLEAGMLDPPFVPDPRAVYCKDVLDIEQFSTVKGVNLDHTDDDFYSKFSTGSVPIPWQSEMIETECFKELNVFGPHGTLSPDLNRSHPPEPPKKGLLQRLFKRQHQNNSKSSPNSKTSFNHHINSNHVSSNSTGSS

SMILES	IC50 (Rhodopsin kinase GRK1)	IC50 [1]	IC50 [2]	other results
O=C(NCc1ccncc1)c1cc([C@@H]2CCNC[C@H]2COc2ccc3c(c2)OCO3)ccc1F	> 100 µM	> 100 µM	> 100 µM	
COc1cccc(OC)c1CNC(=O)c1cc([C@@H]2CCNC[C@H]2COc2ccc3c(c2)OCO3)ccc1F	32 µM	38.4 µM	> 100 µM	t1/2 (Liver): 24.9 min
O=C(NCCc1ccccn1)c1cc([C@@H]2CCNC[C@H]2COc2ccc3c(c2)OCO3)ccc1F	> 100 µM	> 100 µM	> 100 µM	
O=C(NCc1ccccc1)c1cc([C@@H]2CCNC[C@H]2COc2ccc3c(c2)OCO3)ccc1F	> 100 µM	84.3 µM	> 100 µM	
COc1ccccc1CNC(=O)c1cc([C@@H]2CCNC[C@H]2COc2ccc3c(c2)OCO3)ccc1F	> 100 µM	> 100 µM	> 100 µM	
COc1cccc(OC)c1CNC(=O)c1cc(C2NC(=O)NC(C)=C2C(=O)Nc2ccc3[nH]ncc3c2)ccc1F (centres undefined)	> 100 µM	> 100 µM	> 100 µM	t1/2 (Liver): 3.82 min
O=C(NCCc1cn[nH]c1)c1cc([C@@H]2CCNC[C@H]2COc2ccc3c(c2)OCO3)ccc1F	> 100 µM	> 100 µM	> 100 µM	
O=C(NCc1cn[nH]c1)c1cc([C@@H]2CCNC[C@H]2COc2ccc3c(c2)OCO3)ccc1F	> 100 µM	> 100 µM	> 100 µM	
O=C(NCc1ccccc1C(F)(F)F)c1cc([C@@H]2CCNC[C@H]2COc2ccc3c(c2)OCO3)ccc1F	> 100 µM	75.7 µM	> 100 µM	
CC1=C(C(=O)Nc2ccc3[nH]ncc3c2)C(c2ccc(F)cc2)NC(=O)N1 (centres undefined) [GSK-180736A]	> 100 µM			t1/2 (Liver): 20.6 min; inhibition [3]: Active
O=C(Cc1cc([C@@H]2CCNC[C@H]2COc2ccc3c(c2)OCO3)ccc1F)NCCc1cn[nH]c1	> 100 µM	> 100 µM	> 100 µM	
O=C(Cc1cc([C@@H]2CCNC[C@H]2COc2ccc3c(c2)OCO3)ccc1F)NCCc1ccccn1	> 100 µM	> 100 µM	> 100 µM	
O=C(NCc1ccccn1)c1cc([C@@H]2CCNC[C@H]2COc2ccc3c(c2)OCO3)ccc1F	> 100 µM	17.1 µM	> 100 µM	t1/2 (Liver): 3.15 min; inhibition [4]: inactive; inhibition [3]: inactive
Cc1cc(CNC(=O)c2cc([C@@H]3CCNC[C@H]3COc3ccc4c(c3)OCO4)ccc2F)n[nH]1	86.5 µM	4 µM	> 100 µM	t1/2 (Liver): 10.3 min
O=C(NCCc1c(F)cccc1F)c1cc([C@@H]2CCNC[C@H]2COc2ccc3c(c2)OCO3)ccc1F	> 100 µM	10.2 µM	> 100 µM	
Cc1cccc(C)c1CNC(=O)c1cc([C@@H]2CCNC[C@H]2COc2ccc3c(c2)OCO3)ccc1F	24.5 µM	42.3 µM	> 100 µM	t1/2 (Liver): 45.9 min
O=C(NCCc1cc[nH]n1)c1cc([C@@H]2CCNC[C@H]2COc2ccc3c(c2)OCO3)ccc1F	> 100 µM	> 100 µM	> 100 µM	

SMILES	IC50 (Rhodopsin kinase GRK1)	IC50 [1]	IC50 [2]	other results
O=C(NCc1c(F)cccc1F)c1cc([C@@H]2CCNC[C@H]2COc2ccc3c(c2)OCO3)ccc1F	> 100 µM	37.2 µM	> 100 µM	
Fc1ccc([C@@H]2CCNC[C@H]2COc2ccc3c(c2)OCO3)cc1 [PAROXETINE]	> 100 µM	> 100 µM	> 100 µM	t1/2 (Liver): 24.3 min
CNC(=O)c1cc([C@@H]2CCNC[C@H]2COc2ccc3c(c2)OCO3)ccc1F	> 100 µM	> 100 µM	> 100 µM	
O=C(NCCc1cccnc1)c1cc([C@@H]2CCNC[C@H]2COc2ccc3c(c2)OCO3)ccc1F	> 100 µM	> 100 µM	> 100 µM	
O=C(Cc1cc([C@@H]2CCNC[C@H]2COc2ccc3c(c2)OCO3)ccc1F)NCc1ccccn1	60 µM	> 100 µM	48.2 µM	
Cn1nccc1CNC(=O)c1cc([C@@H]2CCNC[C@H]2COc2ccc3c(c2)OCO3)ccc1F	> 100 µM	> 100 µM	> 100 µM	
O=C(NCCc1c[nH]cn1)c1cc([C@@H]2CCNC[C@H]2COc2ccc3c(c2)OCO3)ccc1F	> 100 µM	> 100 µM	> 100 µM	
O=C(NCCc1ccncc1)c1cc([C@@H]2CCNC[C@H]2COc2ccc3c(c2)OCO3)ccc1F	> 100 µM	> 100 µM	> 100 µM	
Cn1ccc(CNC(=O)c2cc([C@@H]3CCNC[C@H]3COc3ccc4c(c3)OCO4)ccc2F)n1	> 100 µM	> 100 µM	> 100 µM	
COc1ccccc1CNC(=O)Cc1cc([C@@H]2CCNC[C@H]2COc2ccc3c(c2)OCO3)ccc1F	> 100 µM	> 100 µM	25.8 µM	
O=C(NCc1ccn[nH]1)c1cc([C@@H]2CCNC[C@H]2COc2ccc3c(c2)OCO3)ccc1F			> 100 µM	inhibition [5]: Active; concentration at 4 h [6]: 270 nM; concentration at 7 h [7]: 43 nM; MEC [8]: 0.1 µM
O=C(NCc1c(Cl)cccc1Cl)c1cc([C@@H]2CCNC[C@H]2COc2ccc3c(c2)OCO3)ccc1F	25.8 µM	33.2 µM	> 100 µM	t1/2 (Liver): 36.4 min
O=C(NCCc1ccccc1)c1cc([C@@H]2CCNC[C@H]2COc2ccc3c(c2)OCO3)ccc1F	> 100 µM	> 100 µM	> 100 µM	
O=C(NCc1cccnc1)c1cc([C@@H]2CCNC[C@H]2COc2ccc3c(c2)OCO3)ccc1F	> 100 µM	76.3 µM	> 100 µM	
CCCn1c(CNc2cccc(C(=O)NCc3c(F)cccc3F)c2)nnc1-c1ccncn1	9.1 µM	2.2 µM		
Cn1c(CNc2cccc(C(=O)NCc3ccccc3C(F)(F)F)c2)nnc1-c1ccncc1	52.1 µM	9.2 µM		concentration at 4 h [6]: 5 nM; concentration at 7 h [7]: 6 nM; AUC (Mus musculus): 1.9 µM·h
O=C(NCc1ncc[nH]1)c1cc([C@@H]2CCNC[C@H]2COc2ccc3c(c2)OCO3)ccc1F	> 100 µM	14.8 µM	> 100 µM	
